From PubChem BioAssay AID602138 (Broad Institute, 2011)
The source made the active and inactive calls. No rule for the calls is given here.

Assay: HDL-directed efflux in C384S receptor cells – cell-based, ldlA CHO, [3H]cholesterol, dry powder, mechanism study for SR-BI HDL uptake inhibitor project, dose response (AID 602138)
Settings: ldlA CHO cells mSR-BI C384S, [3H]cholesterol efflux to HDL; at 25 µM (top of the series)
Outline: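 Assay system: Cys384S SR-BI mutant ldlA CHO cells; Signal: liquid scintillation counting of medium and Triton cell lysate; Probe or stimulus: HDL, 100 µg/mL final; Incubation: 24 h FAF-BSA equilibration, 1 h preincubation, 2 h HDL efflux.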

C[C@H](C(=O)NC1CCCC1)N(C(=O)Cn1nnc(-c2ccc3c(c2)OCO3)n1)C1CCCCC1
efflux, lower = inhibition: 5.73% (active)

COCC(=O)N1CCc2cc(-c3csc(NC(=O)c4cc(OC)cc(OC)c4)n3)ccc21
efflux, lower = inhibition: 6.26% (active)
